Bioassay records from PubChem BioAssay.
Glyco luc inh – N-linked glycosylation inhibition | D54 ERlucT glycosylation luciferase reporter, 24 h; percent of 100 nM tunicamycin response | reporter increase, % at 12.5 µM | 360,000 compounds, 0.23% hits;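 active = mean luciferase reporter signal, scaled so untreated is 0 and the glycosylation-blocking control 100, at or above a set limit in every replicate; inconclusive = mean reaches the limit but not every replicate does; inactive = mean below the limit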;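 also: luciferase carries N-glycosylation sites so blocking glycosylation raises the light; 0% = median of neutral control wells and 100% = median of 100 nM tunicamycin wells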
T cell modulator – T cell immune modulators affecting CD8 T cell-vesicle binding; 2C CD8+ T cell-vesicle binding, flow cytometry; active compounds read low; response (vesicle binding), % at 7 µM; 330,000 compounds, 0.068% hits; AID 2052;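 active = response, share of CD8 T cells binding vesicles, and their 90th percentile fluorescence all below set limits, cut at about 80% in these data, passing the limit was not always enough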;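 also: values below 100% mean blocked vesicle binding to the CD8+ T cells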
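Assay system – 2C mouse CD8+ T cells · Also added – QL9-loaded Drosophila micro-vesicles · Timing – Cell–vesicle co-incubation 1.5 h at 37 °C, staining 20 min on ice · Signal – flow cytometry of vesicle-bound cells · Measure – percent CD8+ FL2 mean versus row control · Controls – Peptide-free naked vesicles (low) and QL9 vesicles with 0.7% DMSO vehicle (high)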
ALR H2O2 inh – human ALR oxidase inhibition via reduced H2O2 | purified ALR, DTT oxidation, H2O2 HRP-luminol luminescence | inhibition, % (test concentration not listed) | 290,000 compounds, 3.8% hits | P55789;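 active = mean replicate inhibition above about 79%, with every replicate also reaching it, limit read from the data; inconclusive = only one of the two criteria met; inactive = mean below limit and not every replicate reaching it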
Target sequence (P55789 whole entry, looked up): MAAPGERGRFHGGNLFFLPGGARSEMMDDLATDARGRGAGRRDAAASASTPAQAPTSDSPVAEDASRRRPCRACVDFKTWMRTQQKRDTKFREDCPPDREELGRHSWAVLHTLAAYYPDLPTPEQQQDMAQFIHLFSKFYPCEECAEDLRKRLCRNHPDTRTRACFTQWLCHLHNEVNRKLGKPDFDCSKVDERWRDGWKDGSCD
Active calls of the source: *; i = inactive; ? = inconclusive; / = no result given. Only a selection was taken, and hits are over-represented in it overall.

SMILES	Glyco luc inh	T cell modulator	ALR H2O2 inh
CC1C/C(=N/NC(=O)c2cccc(F)c2)c2ccc(O)cc2C1 (configuration not stated)	-0.4	192.9	98.8*
O=C(O)C(C=C(Cl)Cl)N1CCOCC1 (configuration not stated)	-0.3	/	/
O=C(Nc1nccs1)C1CC=CCC1 (configuration not stated)	-0.1	300.8	1.1
CC(=O)c1ccc(OCC(=O)Nc2nnc(C3CC3)s2)cc1	0.3	/	/
CCOC(=O)Cc1nnc(NC(=O)CCc2ccccc2)s1	0.0	217.7	-7.1
CCOc1ccc(NC(=O)CSc2nccn2Cc2ccco2)cc1	0.9	314.3	-13.4
COc1cccc(N2CCN(C(=O)c3ccc(CS(=O)Cc4ccc(Cl)cc4)o3)CC2)c1 (configuration not stated)	-0.9	247.3	-4.0
CCCNC(=O)NC(=O)COC(=O)CNS(=O)(=O)/C=C/c1ccccc1	0.5	412.0	10.9
CC(C)Oc1ccc(F)cc1-c1cc(C(=O)Nc2ccc(C(C)(C)C)cc2)[nH]n1	42.1*	/	/
COc1ccc(NC(=O)CN2C(=O)NC3(CC(C)CC(C)(C)C3)C2=O)cc1S(=O)(=O)N1CCCCC1 (configuration not stated)	5.3	295.8	-8.1
COc1ccc(OC)c(NCc2nnc(-c3ccccc3)o2)c1	2.9	245.2	99.0*
O=C1O[C@@H]([C@H](O)CO)C(O)=C1O	0.9	630.4	12.7
CCOc1ccc(-n2c(C)cc(/C=C3/C(=N)N4C(=NC3=O)SN=C4S(C)(=O)=O)c2C)cc1	-0.9	166.9	97.8*
C=C1C2=C(C(=O)N1OC)[C@@H](O)[C@@](C)(O)[C@@H](CCCCC)O2	-0.6	/	/
O=C1NN(c2ccccc2)C(=O)/C1=C\c1ccc2c(c1)OCO2	6.4	270.9	47.9
COc1ccc(S(=O)(=O)NC2CC2)cc1Br	-0.5	162.0	-2.9
O=C(NNS(=O)(=O)c1ccc(F)cc1)C1CC(c2cccnc2)=NO1 (configuration not stated)	1.0	728.9	/
O=C(O)CCSc1nc2ccccc2n1Cc1ccccc1	0.8	741.3	-4.8
CCN(CC)C(=O)CSc1nc(O)c(Cc2ccc(OC)cc2)c(=O)[nH]1	0.5	409.7	98.0*
CCS(=O)(=O)c1ccc2oc(Nc3cccc(OC)c3)nc2c1	5.1	475.3	97.3*
CC1=NN(c2ccccc2)C(=O)/C1=C/C=C/C=C/N(C)C	-4.6	251.4	96.4*
Cc1c(O)ccc2c(CN3CCN(Cc4ccccc4)CC3)cc(=O)oc12	-3.0	558.0	/
Nc1nc(SCc2ccc(F)cc2)ns1	2.4	186.2	98.1*
NS(=O)(=O)c1ccc(N/N=C/c2ccc[nH]2)c([N+](=O)[O-])c1	1.9	262.2	96.7*
Cc1nnc(SCC(=O)Nc2cccc(Br)c2)s1	-1.2	724.6	-1.4
SMILES	Glyco luc inh	T cell modulator	ALR H2O2 inh
CCOC(=O)c1ccc(S(=O)(=O)NNS(=O)(=O)c2ccc(C)cc2)cc1	-0.3	208.4	15.4
CCCN(CCC)Cc1cc(=O)oc2cc(OC)ccc12	-2.0	/	/
Clc1cccc(CSc2ccc(-c3ccco3)nn2)c1	-1.1	263.2	98.0*
Oc1ccc(Nc2nc(Cl)nc(NCc3ccco3)n2)cc1	4.0	695.6	99.4*
COc1ccccc1N=c1oc2cc(O)ccc2cc1C(N)=O	-1.9	205.7	/
Cn1ccnc1SC(=O)N1c2ccccc2Sc2ccccc21	-1.2	427.3	98.5*
COc1cc(/C=C(\C#N)C(=O)Nc2ccc(C(=O)O)cc2)ccc1OC(=O)c1cccc(F)c1	1.5	220.3	3.7
O=C(NC(Cc1ccccc1)C(=O)NC(Cc1ccccc1)C(=O)O)c1ccccc1 (configuration not stated)	0.5	201.5	1.3
C[C@]12c3[nH]c4ccc(Cl)cc4c3CCN1C(=O)[C@@H](CC(=O)NCCc1ccccn1)C[C@@H]2C(=O)N1CCCCC1	3.5	/	/
COC(=O)C1=C(COc2ccccc2)NC(=O)NC1c1ccc(Cl)cc1 (configuration not stated)	/	287.2	-1.2
Nc1nc(CN2CCN(Cc3ccccc3)CC2)nc(Nc2ccc3c(c2)OCCO3)n1	47.0*	225.3	/
O=C(Nc1cccc(F)c1)C1CCCN(S(=O)(=O)c2ccc(-n3cnnn3)cc2)C1 (configuration not stated)	-4.9	204.6	-12.4
COc1ccc(NS(=O)(=O)c2ccc3c(c2)n(C)c(=O)n3C)cc1	0.0	400.3	-1.3
CCOC(=O)C1CCN(S(=O)(=O)NC[C@H]2O[C@@H](n3cnc4c(N)ncnc43)[C@H](O)[C@@H]2O)C1 (some centres not stated)	0.6	/	/
c1ccc(-c2nc3ccccn3c2NCc2ccc3c(c2)OCO3)cc1	-0.3	354.4	81.1*
COC(=O)Nc1ccc2c(c1)ncn2C1CCCCC1	0.9	269.1	-5.2
